# Source: PubChem BioAssay (The Scripps Research Institute Molecular Screening Center)
# Compounds with a hit are over-represented: about 3.3% of the library has one in this group of screens.
# PRMT1 FP inh: inhibitors of human PRMT1; Q99873; recombinant PRMT1, activity-based probe fluorescence polarization; inhibition, % at 2.79 µM; 370,000 compounds, 1.3% hits; AID 652257;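 active = inhibition above about 21% made by adding two undisclosed values, limit read from the data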
# ABHD4 inh: inhibits mouse alpha/beta hydrolase domain 4. purified mABHD4, FP-Rh probe fluorescence polarization. AID 720543. inhibition, % at 8.92 µM. Q8VD66. 370,000 compounds, 0.54% hits;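 active = inhibition exceeding the mean over every tested compound plus 3 SD, cut at about 30% in these data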;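 note: 0% = plate median of compound wells and 100% = S159A mutant with DMSO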
# Target sequence (Q8VD66 whole entry, looked up, the tested form may be a part): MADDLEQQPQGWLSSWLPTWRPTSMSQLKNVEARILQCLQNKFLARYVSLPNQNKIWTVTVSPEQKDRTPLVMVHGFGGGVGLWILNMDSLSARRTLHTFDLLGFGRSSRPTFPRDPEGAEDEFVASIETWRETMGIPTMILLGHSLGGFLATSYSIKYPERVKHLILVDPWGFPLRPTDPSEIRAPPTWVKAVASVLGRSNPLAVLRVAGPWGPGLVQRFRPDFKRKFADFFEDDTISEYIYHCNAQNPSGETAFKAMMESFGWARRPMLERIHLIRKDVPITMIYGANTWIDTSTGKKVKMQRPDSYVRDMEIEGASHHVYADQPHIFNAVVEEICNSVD
#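 Test system: mouse ABHD4 enzyme, wild type. Reagent: FP-Rh fluorescent activity-based probe, added after compound pre-incubation. Timing: pre-incubation 45 min, probe exposure 60 min, at 25 °C. Technique: FP readout, ex 525 nm / em 598 nm. Benchmarks: high control S159A mutant with DMSO, low control median of compound wells.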
# SIAE primary: human SIAE inhibition, primary screen; Q9HAT2; SIAE FP-Rh probe binding, fluorescence polarization; inhibition, % at 9.66 µM; 370,000 compounds, 0.69% hits; AID 1053197;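 active = inhibition above a cutoff: mean of compounds within the control limits plus 3 SD of those, cut at about 17% in these data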;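 note: 0% = plate median of compound wells and 100% = probe without SIAE protein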
# rCAG RNA binder: binds r(CAG) RNA repeats; r(CAG) RNA repeat, TO-PRO-1 dye displacement fluorescence; inhibition, % at 3 µM; 370,000 compounds, 1.3% hits;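 active = inhibition above the plate cutoff, the mean of all test compounds on that plate plus 3 SD, cut at about 35% in these data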;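 note: 0% = DMSO alone and 100% = 100 µM mitoxantrone as full dye displacement; higher means more dye released from RNA so lower well fluorescence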
# HTRA1 inh: HTRA1 (human) protease inhibition | Q92743 | recombinant HTRA1, FP-rhodamine activity-based probe, fluorescence polarization | inhibition, % at 5.96 µM | 340,000 compounds, 0.5% hits; in the data active = inhibition above about 36%;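 note: 0% = enzyme with DMSO and 100% = wells lacking enzyme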
# SIAE inh conf: confirmation of human SIAE inhibitors; shares compounds with SIAE primary; SIAE FP-Rh activity-based probe, fluorescence polarization; inhibition, % at 9.66 µM; 2,300 compounds, 13% hits; AID 1117263;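 active = mean inhibition of the replicates above the hit cutoff set in the primary screen, cut at about 17% in these data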;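 note: 0% = SIAE with DMSO and probe and 100% = probe without SIAE; inhibitors lower polarization as more probe stays unbound to SIAE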
# Active calls of the source: *; . = not tested or not shown; + = active, no number.
SMILES,PRMT1 FP inh,ABHD4 inh,SIAE primary,rCAG RNA binder,HTRA1 inh,SIAE inh conf
CCc1nc2ccc(C(=O)NC3CCN(Cc4ccccc4)CC3)cn2c1N(C)Cc1ccc(N(C)C)cc1,-7.3,3.3,0.7,5.2,.,.
O=C(COC(=O)C1CCN(c2ccc(C(F)(F)F)cn2)CC1)NCc1ccc(F)cc1,5.7,-4.2,-3.8,-10.0,-21.1,.
COc1ccc(OC)c(/C=C2\S/C(=N/NC(=O)c3ccc4ccccc4c3)NC2=O)c1,-1.0,8.9,18.7*,16.2,7.0,9.2
CCOc1ccc(NC(=S)Nc2cccc3ccccc23)cc1,1.6,-0.2,17.8*,3.5,0.6,-0.1
Nc1nc(NCc2ccco2)nc(N2CCCCC2)c1[N+](=O)[O-],0.2,-1.2,18.6*,-1.1,3.1,1.4
Cc1ccc(-c2csc3ncnc(N4CCN(S(=O)(=O)c5ccc(C#N)cc5)CC4)c23)cc1,-2.9,-0.6,-4.7,6.7,-2.4,.
COc1ccc(C)cc1N(CC(=O)N1CCCCCC1)S(C)(=O)=O,-2.3,-0.6,5.0,-3.3,-0.3,.
CCCOc1ccc(OCCN2CCCC(C)C2)cc1 (stereo not drawn),-3.2,14.9,20.4*,-1.5,0.6,7.4
CC(C)C(OC(=O)CN1C(=O)COc2ccccc21)C(=O)NC1CCCC1 (stereo not drawn),-0.9,-3.0,-3.5,-6.3,5.4,.
COC(=O)[C@]12C[C@H](CC(=O)NCC3CCCCC3)C(=O)N(CCc3ccc(OC)c(OC)c3)C1=C[C@H](COCc1ccccc1)O[C@@H]2C,-2.5,-4.3,11.6,3.6,.,.
CC1CCN(c2nc3c(c(=O)[nH]c(=O)n3C)n2Cc2ccccc2)CC1,1.9,3.1,4.7,-0.5,1.3,.
COCc1cc(=O)[nH]c2cc(NC(=O)C(C)(C)CCl)c(C)cc12,-0.6,1.2,97.2*,-0.6,1.2,0.0
CN(C)S(=O)(=O)N1CCN(CC(O)COc2ccc(-c3ccccc3)cc2)CC1 (stereo not drawn),-1.8,-8.3,1.0,0.0,-5.2,.
Cc1cccc(C(=O)NCC(=O)NCC(c2ccco2)N2CCCCC2)c1 (stereo not drawn),-2.8,-0.2,18.1*,-2.8,-7.8,1.2
COc1ccc(NC(=O)N(C)C[C@H]2OCCCC[C@H](C)Oc3ccc(NC(=O)Nc4ccc5c(c4)OCO5)cc3C(=O)N([C@@H](C)CO)C[C@@H]2C)cc1,0.1,11.2,23.4*,16.6,9.1,5.6
Cc1ccc(NC(=O)NNC(=O)c2cc3ccccc3cc2O)cc1C,2.6,6.0,0.5,10.1,20.9,.
CCOC(=O)c1c(C)[nH]c(C(=O)OCC(=O)Nc2cc(C)nn2-c2ccccc2)c1C,-3.0,-0.6,17.9*,0.1,-5.2,-2.5
CN(C)c1ccc(NC(=O)c2cn(-c3ccccc3)nc2-c2cccs2)cc1,3.0,10.1,24.8*,14.1,6.7,18.6*
Cc1ccc(C(=O)C(OC(=O)CCC(=O)Nc2cccc(C)c2)c2ccccc2)cc1 (stereo not drawn),-0.3,8.4,20.8*,0.5,-7.2,-0.9
Cc1cc(C)c(C(=O)COC(=O)CCNS(=O)(=O)c2c(Cl)cccc2Cl)cc1C,-3.9,-14.4,-12.0,-1.0,-26.2,.
CCCn1c(/N=C/c2ccccc2O)nc2ccccc21,-0.2,4.8,0.2,2.1,-1.3,.
CCOc1ccc(OCCC(=O)OCC(=O)Nc2ccc3c(c2)OCCO3)cc1,-4.4,0.6,5.4,-1.7,9.5,.
COc1ccc(Br)cc1C1CC(=O)N2CN(C)CSC2=C1C#N (stereo not drawn),17.4,1.1,-5.1,17.5,4.6,.
Cc1cc(C(=O)COC(=O)c2ccc[nH]c2=O)c(C)n1C1CC1,-3.2,0.8,22.8*,-1.3,-0.1,1.3
Cc1[nH]c2ccc(F)cc2c1CCN1C(=O)OC(C)(C)C1(C)O (stereo not drawn),-0.5,-2.7,26.4*,1.8,9.2,2.6
SMILES,PRMT1 FP inh,ABHD4 inh,SIAE primary,rCAG RNA binder,HTRA1 inh,SIAE inh conf
C[C@](N)(Cc1ccc(O)c(O)c1)C(=O)O,15.3,26.1,18.2*,3.8,12.1,6.8
CCN(CC)c1ccc(NC(=O)c2cc3c(OC)cccc3[nH]2)cc1,4.1,9.7,25.0*,12.3,21.9,12.2
Cc1cc(Nc2ccccc2)n(-c2ccc(C(=O)O)cc2)n1,-1.5,-3.2,23.4*,0.7,5.9,-3.5
Cc1c(CC(=O)O)c(=O)oc2cc(OCc3nn[nH]n3)ccc12,-3.2,0.7,18.0*,-0.2,-1.8,2.6
CCCCCCCCN1C(=O)[C@@H](CC(=O)NCc2cccs2)C[C@@]2(C(=O)OC)C1=C[C@H](C(C)(C)C)O[C@@H]2C,1.2,-3.0,5.3,3.3,.,.
COc1cc(NC(=O)CSc2ccc(-c3ccco3)nn2)cc(OC)c1,19.6,-3.3,8.0,13.3,-14.6,.
Cc1ccc(N/N=C(\C#N)C(N)=S)c(C)c1,-0.4,4.6,54.0*,10.2,-0.4,0.5
CN1OC[C@@H]2CN(C(=O)c3ccc(C#N)cc3)[C@H](c3cccc(Br)c3)C[C@@H]21,-0.4,-6.2,0.4,1.8,.,.
Cc1ccc(S(=O)(=O)N2CCC(C(=O)NCc3cccs3)CC2)cc1,1.1,2.4,-6.8,3.6,.,.
CCOC(=O)c1c(C)sc2c1N(C(=O)CN(CC)CC)c1ccccc1S2,-0.5,0.1,17.4*,-9.1,-2.0,0.7
O=C(c1ccc(S(=O)(=O)NCC2CCCO2)cc1)N1CCc2ccccc21 (stereo not drawn),1.6,-6.2,22.0*,0.2,-2.2,3.2
Cc1cc(C)n2nc(SCc3nnc(-c4ccccc4Br)o3)nc2n1,-1.4,1.2,21.9*,1.9,2.4,0.7
Nc1ccc(C(=O)O)c(O)c1,15.5,15.1,7.0,3.6,5.6,.
O=C(NCc1ccccc1)[C@H]1CCCN1C(=O)[C@H]1CCCN1C(=O)c1cccc(Cl)c1,1.4,7.6,-1.9,0.8,.,.
CC(C)(C)Cc1c(-c2ccc(Cl)cc2)nc2c(Cl)cc(C(F)(F)F)cn12,1.1,1.8,2.1,2.4,.,.
COC(=O)C1=C(C)N(Cc2ccccc2C(F)(F)F)C(=NCc2cc(OC)c(OC)c(OC)c2)NC1c1cccc(C(F)(F)F)c1 (stereo not drawn),-1.0,-2.1,-0.5,-1.6,.,.
COc1ccc(NC(=O)c2cc3c(Cl)nc4ccccc4c3s2)cc1OC,-3.1,14.4,25.6*,15.9,-3.8,-4.1
COc1ccc(C2CC(=O)C(c3ccc(C(F)(F)F)cc3)=CN2Cc2ccccc2)cc1 (stereo not drawn),1.3,-10.9,-5.2,6.7,.,.
O=C(NC(Cc1ccccc1)C(=O)O)/C(=C/c1ccc(Cl)cc1)NC(=O)c1ccccc1 (stereo not drawn),-1.8,-5.4,17.2*,15.3,-4.9,1.4
CC(C)C[C@H]1COc2cc(N3CCC[C@@H]3CO)ccc2S(=O)(=O)N1,-5.6,5.0,-0.2,0.0,.,.
O=C(CCN1C(=O)/C(=C/c2ccccc2)SC1=S)NC1CCS(=O)(=O)C1 (stereo not drawn),-3.0,-4.4,4.8,1.8,-1.4,.
